pIC50: −log10 of the molar value. The source made the active and inactive calls. No cut-off for these calls is given here.
Columns and labels:
NCI-H1299 [1] = assay: Reduction in cellular total thiol levels in human H1299 cells incubated for 3 hrs by Ellman's reagent based assay; type: functional, cell-based
How it was run: (§1)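 Cells exposed to 0–40 µM compound for 3 h, then trypsinized. Total thiols in cell extracts were quantified with Ellman's reagent.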

[2] = Cytotoxic activity against human H1299 cells assessed as inhibition of cell proliferation incubated for 72 hrs by MTT assay; type: functional, cell-based; conditions: NCI-H1299, 72 h
How it was run: (§2)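 MTT cell survival assay. IC50 is the concentration that inhibits tumour cell proliferation by 50%, read from cell survival curves. Values are given as mean ± SD of three independent experiments.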

Mus musculus [3] = assay: Toxicity in mouse assessed as induction of lethargy at 120 mg/kg/week for 2 weeks; type: organism-based; conditions: in vivo, 336 h
[4] = Potency index, ratio of IC50 for ethacrynic acid to IC50 for test compound for cytotoxic activity against human SKBR3 cells assessed as inhibition of cell proliferation incubated for 72 hrs by MTT assay; type: functional, SK-BR-3
Mus musculus [5] = assay: Toxicity in mouse assessed as induction of paralysis at 120 mg/kg/week for 2 weeks; type: organism-based; conditions: in vivo, 336 h
Mus musculus [6] = assay: Toxicity in mouse assessed as induction of diarrhea at 120 mg/kg/week for 2 weeks; type: organism-based; conditions: in vivo, 336 h
MDA-MB-231 [7] = assay: Induction of ROS generation in human MDA-MB-231 cells at 20 and 40 uM incubated for 3 hrs after pre-incubation with 3 mM NAC for 1 hr by DCFDA staining based fluorescence microscopy; type: functional, cell-based
How it was run: (§3)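 After 3 h exposure at different concentrations, DCFH-DA fluorescence was imaged by fluorescence microscopy. H2O2 (25 µM) served as positive control. In some wells, cells were pretreated with 3 mM N-acetylcysteine before compound addition.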

NCI-H1299 [8] = assay: Increase in PUMA protein expression in p53 deficient human H1299 cells at 10 to 40 uM by Western blot method; type: functional, cell-based
How it was run: (§4)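 H1299 (p53-null), HCT116 (p53 wild type) and MDA-MB-231 (p53 mutant) cells were treated, then lysates were immunoblotted for p53, p21, PUMA and PARP. β-Actin served as loading control.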

MDA-MB-231 [9] = assay: Increase in p21'cip1 protein expression in p53 mutant expressing human MDA-MB-231 cells at 10 to 40 uM by Western blot method; type: functional, cell-based; how it was run: as §4
MCF7 [10] = assay: Potency index, ratio of IC50 for ethacrynic acid to IC50 for test compound for cytotoxic activity against human MCF7 cells assessed as inhibition of cell proliferation incubated for 72 hrs by MTT assay; type: functional
MDA-MB-231 [11] = assay: Cytotoxic activity against human MDA-MB-231 cells assessed as inhibition of cell proliferation incubated for 72 hrs by MTT assay; type: functional, cell-based; conditions: MDA-MB-231, 72 h; how it was run: as §2
HCT-116 [12] = assay: Increase in PUMA protein expression in wild type p53 expressing human HCT116 cells at 10 to 40 uM by Western blot method; type: functional, cell-based; how it was run: as §4
MDA-MB-231 [13] = assay: Reduction in cellular total thiol levels in human MDA-MB-231 cells incubated for 3 hrs by Ellman's reagent based assay; type: functional, cell-based; how it was run: as §1
MDA-MB-231 [14] = assay: Increase in PUMA protein expression in p53 mutant expressing human MDA-MB-231 cells at 10 to 40 uM by Western blot method; type: functional, cell-based; how it was run: as §4
Mus musculus [15] = assay: Toxicity in mouse assessed as induction of weight loss at 120 mg/kg/week for 2 weeks; type: organism-based; conditions: in vivo, 336 h
MDA-MB-468 = assay: Potency index, ratio of IC50 for ethacrynic acid to IC50 for test compound for cytotoxic activity against human MDA-MB-468 cells assessed as inhibition of cell proliferation incubated for 72 hrs by MTT assay; type: functional
HCT-116 [16] = assay: Reduction in cellular total thiol levels in human HCT116 cells incubated for 3 hrs by Ellman's reagent based assay; type: functional, cell-based; how it was run: as §1
[17] = Potency index, ratio of IC50 for ethacrynic acid to IC50 for test compound for cytotoxic activity against human HT1080 cells assessed as inhibition of cell proliferation incubated for 72 hrs by MTT assay; type: functional, HT-1080
How it was run: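 Index is the reference IC50 divided by the test IC50. Both IC50s were taken from MTT cell survival curves, each as mean ± SD of three independent experiments.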

HCT-116 [18] = assay: Increase in p21 (waf1/cip1) protein expression in wild type p53 expressing human HCT116 cells at 10 to 40 uM by Western blot method; type: functional, cell-based; how it was run: as §4
NCI-H1299 [19] = assay: Induction of ROS generation in human H1299 cells at 20 and 40 uM incubated for 3 hrs by DCFDA staining based flow cytometry; type: functional, cell-based
How it was run: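 Cells were exposed for 3 h to compound, or to 25 µM H2O2 as positive control. Where indicated, 3 mM N-acetylcysteine was given 1 h before treatment. Pellets were stained with DCF-DA for 30 min, and intracellular ROS was read as fluorescence shift by flow cytometry against untreated controls.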

MDA-MB-231 [20] = assay: Increase in p21 (waf1/cip1) protein expression in p53 mutant expressing human MDA-MB-231 cells at 10 to 40 uM by Western blot method; type: functional, cell-based; how it was run: as §4
HT-29 = assay: Cytotoxic activity against human HT-29 cells assessed as inhibition of cell proliferation incubated for 72 hrs by MTT assay; type: functional, cell-based; conditions: HT-29, 72 h; how it was run: as §2
NCI-H1299 [21] = assay: Reduction in cellular total thiol levels in human H1299 cells at 40 uM incubated for 3 hrs by Ellman's reagent based assay; type: functional; how it was run: as §1
NCI-H1299 [22] = assay: Increase in p21 (waf1/cip1) protein expression in p53 deficient human H1299 cells at 10 to 40 uM by Western blot method; type: functional, cell-based; how it was run: as §4
HCT-116 [23] = assay: Induction of ROS generation in human HCT116 cells at 20 and 40 uM incubated for 3 hrs by DCFDA staining based fluorescence microscopy; type: functional, cell-based; how it was run: as §3
MCF7 [24] = assay: Cytotoxic activity against human MCF7 cells assessed as inhibition of cell proliferation incubated for 72 hrs by MTT assay; type: functional, cell-based; conditions: MCF7, 72 h; how it was run: as §2
[25] = Cytotoxic activity against human MCF10A cells assessed as inhibition of cell proliferation incubated for 72 hrs by MTT assay; type: cell-based; conditions: mcf-10a; how it was run: as §2
NCI-H1299 [26] = assay: Induction of cell cycle arrest in p53 deficient human H1299 cells assessed as accumulation at G2/M phase incubated for 24 hrs by propidium iodide staining based flow cytometry; type: functional
MDA-MB-231 [27] = assay: Increase in cleaved PARP protein expression in p53 mutant expressing human MDA-MB-231 cells at 10 to 40 uM by Western blot method; type: functional, cell-based; how it was run: as §4
Mus musculus [28] = assay: Toxicity in mouse assessed as induction of stress at 120 mg/kg/week for 2 weeks; type: organism-based; conditions: in vivo, 336 h
MDA-MB-231 [29] = assay: Increase in p53 protein expression in p53 mutant expressing human MDA-MB-231 cells at 10 to 40 uM by Western blot method; type: functional, cell-based; how it was run: as §4
MDA-MB-231 [30] = assay: Induction of ROS generation in human MDA-MB-231 cells at 20 and 40 uM incubated for 3 hrs by DCFDA staining based fluorescence microscopy; type: functional, cell-based; how it was run: as §3
HCT-116 [31] = assay: Induction of cell cycle arrest in wild type p53 expressing human HCT116 cells assessed as accumulation at G2/M phase incubated for 24 hrs by propidium iodide staining based flow cytometry; type: functional
MDA-MB-231 [32] = assay: Reduction in cellular total thiol levels in human MDA-MB-231 cells at 40 uM incubated for 3 hrs by Ellman's reagent based assay; type: functional; how it was run: as §1
NCI-H1299 [33] = assay: Induction of ROS generation in human H1299 cells at 20 and 40 uM incubated for 3 hrs after pre-incubation with 3 mM NAC for 1 hr by DCFDA staining based fluorescence microscopy; type: functional, cell-based; how it was run: as §3

C=C(CC)C(=O)c1ccc(OCC(=O)N[C@@H]2[C@@H](O)[C@H](O)[C@@H](CO)O[C@H]2O)c(Cl)c1Cl
Activity (NCI-H1299 [1]): Dose-dependent effect | pIC50 [2]: 4.94 | Activity (Mus musculus [3]): Non-toxic | Ratio IC50 [4]: 3 | Activity (Mus musculus [5]): Non-toxic | Activity (Mus musculus [6]): Non-toxic | Activity (MDA-MB-231 [7]): inactive | Activity (NCI-H1299 [8]): Active | Activity (MDA-MB-231 [9]): Active | Ratio IC50 (MCF7 [10]): 3 | pIC50 (MDA-MB-231 [11]): 4.91 | Activity (HCT-116 [12]): Active | Activity (MDA-MB-231 [13]): Dose-dependent effect | Activity (MDA-MB-231 [14]): Active | Activity (Mus musculus [15]): Non-toxic | Ratio IC50 (MDA-MB-468): 3 | Activity (HCT-116 [16]): Dose-dependent effect | Ratio IC50 [17]: 3 | Activity (HCT-116 [18]): Active | Activity (NCI-H1299 [19]): Active | Activity (MDA-MB-231 [20]): Active | pIC50 (HT-29): 4.66 | Imax (NCI-H1299 [21]): 58% | Activity (NCI-H1299 [22]): Active | Activity (HCT-116 [23]): Active | pIC50 (MCF7 [24]): 4.99 | Activity [25]: Non-toxic | Activity (NCI-H1299 [26]): Dose-dependent effect | Activity (MDA-MB-231 [27]): Active | Activity (Mus musculus [28]): Non-toxic | Activity (MDA-MB-231 [29]): Active | Activity (MDA-MB-231 [30]): Active | Activity (HCT-116 [31]): Dose-dependent effect | Imax (MDA-MB-231 [32]): 58% | Activity (NCI-H1299 [33]): inactive
